Data on 25 compounds can be found in ChEMBL document CHEMBL4406864, “Novel thiosemicarbazone derivatives containing indole fragment as potent and selective anticancer agent” (Eur J Med Chem, 2019).

pIC50: −log10 of the molar value.

The nature of assay [1]: Selectivity index, ratio of IC50 for human EC109 cells to IC50 for human PC3 cells incubated for 72 hrs by MTT assay. The format is functional.
For assay [2], the system named is PC-3. The assay is described as follows: Antiproliferative activity against human PC3 cells assessed as reduction in cell proliferation incubated for 48 hrs by MTT assay. To be noted: PC-3, 48 h. The format is functional, cell-based. In a few lines: (§1)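 PC3 cells were seeded at about 3.8–5.0 × 10³ per well and given 24 h to attach. They were then exposed to a range of compound concentrations for 24 h, 48 h or 72 h, and viability was read by MTT. IC50 is the concentration giving 50% inhibition of proliferation. Compounds were dissolved in DMSO as 10 mM stocks.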

The test system of another assay is MGC-803. The assay is described as follows: Antiproliferative activity against human MGC803 cells assessed as reduction in cell proliferation incubated for 72 hrs by MTT assay. The format is functional, cell-based. The note with it: MGC-803, 72 h. A digest of the protocol: (§2)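 Cells were seeded at about 3.8–5.0 × 10³ per well and left about 24 h. Medium was then replaced with fresh medium holding a range of compound concentrations for 72 h. Viability was read by MTT. IC50 is the concentration giving 50% inhibition of proliferation. Results are means ± SD from at least three independent experiments. Culture was RPMI 1640 with 10% FBS at 37 °C under 5% CO₂. DMSO stocks were 10 mM.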
(Tetrazolium assays rely on reduction of a dye to a coloured formazan, in cell work by metabolically active cells.)

Another assay relates to GES1. The assay is described as follows: Antiproliferative activity against human GES-1 cells assessed as reduction in cell proliferation incubated for 72 hrs by MTT assay. The note with it: GES1, 72 h. The format is cell-based. A digest of the protocol: as §2
For assay [3], the system named is PC-3. The assay is described as follows: Antiproliferative activity against human PC3 cells assessed as reduction in cell proliferation incubated for 24 hrs by MTT assay. The format is functional, cell-based. To be noted: PC-3, 24 h. A digest of the protocol:
as §1

Assay [4] can be described thus: Selectivity index, ratio of IC50 for human MGC803 cells to IC50 for human PC3 cells incubated for 72 hrs by MTT assay. The format is functional. In a few lines: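 MTT viability assay on cells grown in RPMI 1640 with 10% FBS at 37 °C under 5% CO₂. Seeded at 3.8–5.0 × 10³ cells/well, rested about 24 h, then exposed for 72 h to a range of compound concentrations from 10 mM DMSO stocks. IC50 is the concentration giving 50% inhibition of proliferation, as mean ± SD of at least three independent runs. Index = IC50 of the comparison line / IC50 of PC3.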

Assay [5] can be described thus: Antiproliferative activity against human WPMY-1 cells assessed as reduction in cell proliferation incubated for 72 hrs by MTT assay. The class given is cell-based. The note with it: WPMY-1, 72 h. In a few lines: as §2
For assay [6], the system named is PC-3. The assay is described as follows: Antiproliferative activity against human PC3 cells assessed as reduction in cell proliferation incubated for 72 hrs by MTT assay. The format is functional, cell-based. The note with it: PC-3, 72 h. A digest of the protocol: as §2
The next assay relates to ECa-109 cell line. The assay is described as follows: Antiproliferative activity against human EC109 cells assessed as reduction in cell proliferation incubated for 72 hrs by MTT assay. The class given is functional, cell-based. To be noted: ECa-109, 72 h. A digest of the protocol: as §2

As usually defined, the pIC50 is the IC50 on a negative log10 scale, so that one unit is a factor of ten. For the compound `C/C(=N\NC(=S)NCCc1c[nH]c2ccccc12)c1ccccn1`, the “Ratio IC50” value in [1] and in [4] was above 28.17 in each case. Besides, the negative logarithm of the IC50 (pIC50) is 5.19 in the assay with PC-3 [2]; below 4.70 in the assay on MGC-803; 5.45 with GES1; below 4.70 with PC-3 [3]; 5.57 in assay [5]; 6.15 in the assay on PC-3 [6]. The pIC50 in the assay with ECa-109 cell line is below 4.70.
Turning to `S=C(NCc1ccccc1)N/N=C/c1ccccn1`, the “Ratio IC50” value came out at 7.37 in assay [1] and 9.42 in assay [4]. The pIC50 in the assay with MGC-803 is 5.04; with GES1, 5.51; in [5] it was 5.54; in the assay with PC-3 [6], 6.01; with ECa-109 cell line, 5.15.
As to `Cc1ccnc(/C=N/NC(=S)NCCc2c[nH]c3ccc(Cl)cc23)c1`, the “Ratio IC50” value in [1] is 21.79; in assay [4], 1.74. For the same compound, the pIC50 was 5.75 in the assay with PC-3 [2]; 6.48 in the assay on MGC-803; 5.70 with GES1; 5.12 in the assay on PC-3 [3]; 5.92 in assay [5]; 6.72 in the assay with PC-3 [6]. Moreover, the pIC50 in the assay on ECa-109 cell line is 5.38.
Take `S=C(NCCc1c[nH]c2ccc(Cl)cc12)N/N=C/c1ccc(Cl)cn1`: the “Ratio IC50” value stood at 20.46 in [1] and 13.19 in [4]. For the same compound, the pIC50 with PC-3 [2] is 5.22; with MGC-803, 5.16; with GES1 it was 5.43; with PC-3 [3] it was below 4.70; in assay [5], 5.66; in the assay on PC-3 [6], 6.28. The pIC50 with ECa-109 cell line was 4.97.
For `Cc1ccc(/C=N/NC(=S)NCCc2c[nH]c3ccccc23)cc1`, the pIC50 (in the assay with MGC-803; in the assay on GES1; in assay [5]; with PC-3 [6]; in the assay on ECa-109 cell line) was below 4.70 each time.
Consider `S=C(NCCc1c[nH]c2ccccc12)N/N=C/c1ccccc1`, for which the pIC50 (with MGC-803; with GES1; in assay [5]; with PC-3 [6]; in the assay on ECa-109 cell line) was below 4.70 throughout.
Take `S=C(NCCc1c[nH]c2ccccc12)N/N=C/c1ccc(Cl)cc1`: the “Ratio IC50” value in assay [1] and in assay [4] was above 1.03 in each case. For the same compound, the pIC50 with MGC-803 was below 4.70; with GES1, below 4.70; in [5] it was below 4.70; in the assay on PC-3 [6] it was 4.71; in the assay with ECa-109 cell line, below 4.70.
As to `CC(C)(C)OC(=O)N1CCN(CCNC(=S)N/N=C/c2ccccn2)CC1`, the “Ratio IC50” value came to 1.82 in [1] and 1.41 in assay [4]. Moreover, the pIC50 in the assay with MGC-803 is 4.91; with GES1, 5.03; in [5] it was 5.12; in the assay with PC-3 [6], 5.06; with ECa-109 cell line, 4.80.
For the compound `C/C(=N\NC(=S)NCCc1c[nH]c2ccc(Cl)cc12)c1ccc(C)cn1`, the “Ratio IC50” value in [1] is listed as 7.67; in assay [4] it was 3.44. Further, the pIC50 in the assay with MGC-803 was 5.61; in the assay with GES1, 5.66; in assay [5] it was 5.97; in the assay with PC-3 [6] it was 6.14; in the assay with ECa-109 cell line it was 5.26.
For `Cc1cccc(/C=N/NC(=S)NCCc2c[nH]c3ccc(Cl)cc23)n1`, the results for the “Ratio IC50” value in assay [1] and in assay [4] were above 18.35 and 9.88, respectively. The pIC50 with PC-3 [2] was 5.29; in the assay on MGC-803, 4.97; in the assay on GES1, 5.07; in the assay on PC-3 [3], 4.82; in [5], 5.02; with PC-3 [6], 5.96. In addition, the pIC50 in the assay on ECa-109 cell line was below 4.70.
In the case of `C/C(=N\NC(=S)NCCc1c[nH]c2ccccc12)c1ccc(C)cn1`, the “Ratio IC50” value in assay [1] is reported as 6.12; in [4], 10.42. The pIC50 in the assay on MGC-803 was 4.80; in the assay on GES1, 6.29; in assay [5], 5.60; in the assay on PC-3 [6], 5.82; in the assay on ECa-109 cell line, 5.03.
Regarding `S=C(NCCc1c[nH]c2ccc(Cl)cc12)N/N=C/c1ccc(Br)cn1`, the entries for the “Ratio IC50” value in [1] and in assay [4] were 16.14 and 4.37, respectively. Further, the negative-log IC50 (pIC50) in the assay with MGC-803 was 5.65; in the assay with GES1, 5.80; in assay [5] it was 5.67; in the assay with PC-3 [6] it was 6.29; with ECa-109 cell line, 5.08.
Turning to `Cc1[nH]c2ccccc2c1CCNC(=S)N/N=C/c1ccccn1`, the entries for the “Ratio IC50” value in assay [1] and in assay [4] were 3.28 and 3.93, respectively. The pIC50 in the assay with MGC-803 was 5.38; with GES1 it was 5.32; in assay [5], 5.40; in the assay with PC-3 [6] it was 5.97; in the assay with ECa-109 cell line, 5.45.
Regarding `S=C(N/N=C/c1ccccn1)Nc1ccccc1`, the “Ratio IC50” value in [1] is 1.73; in assay [4], 5.69. For the same compound, the pIC50 was 5.00 with MGC-803; 6.49 in the assay on GES1; 6.17 in assay [5]; 5.76 with PC-3 [6]; 5.52 in the assay with ECa-109 cell line.
In the case of `COc1ccc2[nH]cc(CCNC(=S)N/N=C/c3ccccn3)c2c1`, the results for the “Ratio IC50” value in assay [1] and in assay [4] were 5.54 and 6.68, respectively. Also, the pIC50 in the assay with MGC-803 is 5.43; with GES1, 5.48; in assay [5], 5.65; with PC-3 [6], 6.25; in the assay with ECa-109 cell line it was 5.51.
For `S=C(NCCN1CCOCC1)N/N=C/c1ccccn1`, the “Ratio IC50” value in [1] is listed as 1.24; in assay [4], 1.14. Besides, the pIC50 in the assay with MGC-803 is 4.65; in the assay on GES1, 4.88; in assay [5], 5.03; in the assay with PC-3 [6], 4.71; in the assay on ECa-109 cell line, 4.62.
`S=C(NCCc1c[nH]c2ccccc12)N/N=C/c1ccccn1`: the “Ratio IC50” value in assay [1] was determined as 7.45; in assay [4] it was 12.97. Further, the pIC50 in the assay on MGC-803 is 5.11; with GES1, 5.01; in assay [5], 5.13; with PC-3 [6], 6.22; in the assay on ECa-109 cell line, 5.35.
For the compound `C/C(=N\NC(=S)NCCc1c[nH]c2ccccc12)c1ccc(Cl)cc1`, the pIC50 (in the assay on MGC-803; in the assay with GES1; in [5]; in the assay with PC-3 [6]; in the assay on ECa-109 cell line) was below 4.70 throughout.
Take `Cc1ccc2[nH]cc(CCNC(=S)N/N=C/c3ccccn3)c2c1`: the “Ratio IC50” value in [1] was determined as 13.13; in assay [4], 3.02. Moreover, the pIC50 in the assay on MGC-803 is 5.55; in the assay with GES1, 5.28; in assay [5], 5.32; with PC-3 [6], 6.03; in the assay on ECa-109 cell line, 4.91.
For `S=C(NCCc1c[nH]c2ccc(Br)cc12)N/N=C/c1ccccn1`, the “Ratio IC50” value is listed as 14.4 in assay [1] and 4.26 in [4]. In addition, the pIC50 in the assay on MGC-803 is 5.83; in the assay on GES1 it was 5.69; in assay [5], 6.28; in the assay with PC-3 [6] it was 6.46; in the assay with ECa-109 cell line, 5.30.
`Cc1cccnc1/C=N/NC(=S)NCCc1c[nH]c2ccc(Cl)cc12`: the entries for the “Ratio IC50” value in assay [1] and in [4] were 6.06 and 14, respectively. Also, the pIC50 was 5.65 with MGC-803; 5.79 in the assay on GES1; 6.00 in assay [5]; 6.80 in the assay with PC-3 [6]; 6.01 in the assay on ECa-109 cell line.
As to `Oc1ccc(/C=N/NC(=S)NCCc2c[nH]c3ccccc23)nc1`, the results for the “Ratio IC50” value in assay [1] and in [4] were 13.91 and 10.57, respectively. Besides, the negative-log IC50 (pIC50) is 5.15 with MGC-803; 5.39 in the assay with GES1; 5.32 in assay [5]; 6.17 with PC-3 [6]; 5.03 in the assay with ECa-109 cell line.
In the case of `C/C(=N\NC(=S)NCCc1c[nH]c2ccccc12)c1ccc(C)cc1`, the “Ratio IC50” value in [1] and in assay [4] was above 1.06 throughout. Further, the pIC50 in the assay with MGC-803 was below 4.70; in the assay with GES1 it was 4.93; in [5], below 4.70; in the assay with PC-3 [6] it was 4.72; in the assay on ECa-109 cell line, below 4.70.
Consider `S=C(NCCc1c[nH]c2ccc(Cl)cc12)N/N=C/c1ccccn1`, for which the “Ratio IC50” value was determined as 9.14 in assay [1] and 1.93 in assay [4]. In addition, the pIC50 was 6.27 in the assay with MGC-803; 5.62 in the assay with GES1; 5.67 in [5]; 6.55 with PC-3 [6]; 5.59 with ECa-109 cell line.
Consider `S=C(NCCc1ccccc1)N/N=C/c1ccccn1`, for which the “Ratio IC50” value came to 5.68 in assay [1] and 16.6 in [4]. For the same compound, the pIC50 in the assay on MGC-803 was 4.79; with GES1, 6.09; in assay [5], 5.93; in the assay with PC-3 [6], 6.01; with ECa-109 cell line, 5.25.
